GalR3 antagonist: GalR3 antagonists in HEK293 cells, primary screen, cell-based, fluorescence readout | Galanin receptor type 3 (Homo sapiens), O60755 | HEK293 GalR3-CNG cAMP membrane potential fluorescence; galR3 body fused to GalR1 C-terminus | inhibition, % at 3 µM | 360,000 compounds, 0.44% hits;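 active = inhibition above the screen-wide average plus 3 SD, cut at about 13% in these data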;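 note: forskolin and galanin both at EC90 stimulate the cells; cAMP rise reported by CNG channel membrane potential dye signal; 0% = forskolin plus galanin with DMSO and 100% = forskolin alone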
Target sequence (O60755 1-299 limits assumed): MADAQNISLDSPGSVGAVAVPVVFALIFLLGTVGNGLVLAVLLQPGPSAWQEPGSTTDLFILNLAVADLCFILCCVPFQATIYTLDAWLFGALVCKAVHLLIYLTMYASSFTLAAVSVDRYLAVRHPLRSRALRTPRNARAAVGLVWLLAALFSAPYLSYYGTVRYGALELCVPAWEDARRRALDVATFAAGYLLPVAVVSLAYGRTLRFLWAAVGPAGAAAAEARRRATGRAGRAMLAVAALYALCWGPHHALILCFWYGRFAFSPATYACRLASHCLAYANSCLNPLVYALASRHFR
NR2E3 ag-1: NR2E3 agonists in two-hybrid cells, primary screen, cell-based, luminescence, CHO-S, Gal4-NCOR/VP16-NR2E3; Photoreceptor-specific nuclear receptor (Homo sapiens), Q9Y5X4; luciferase; inhibition of corepressor binding, % at 3.98 µM; 360,000 compounds, 0.35% hits;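 active = inhibition above the mean of all tested compounds plus 3 SD, cut at about 70% in these data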;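 note: 0% = DMSO with NR2E3 transfected cells and 100% = cells lacking NR2E3 construct; higher means lower luciferase signal from less NR2E3 corepressor binding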
Target sequence (Q9Y5X4 whole entry, looked up, the tested form may be a part): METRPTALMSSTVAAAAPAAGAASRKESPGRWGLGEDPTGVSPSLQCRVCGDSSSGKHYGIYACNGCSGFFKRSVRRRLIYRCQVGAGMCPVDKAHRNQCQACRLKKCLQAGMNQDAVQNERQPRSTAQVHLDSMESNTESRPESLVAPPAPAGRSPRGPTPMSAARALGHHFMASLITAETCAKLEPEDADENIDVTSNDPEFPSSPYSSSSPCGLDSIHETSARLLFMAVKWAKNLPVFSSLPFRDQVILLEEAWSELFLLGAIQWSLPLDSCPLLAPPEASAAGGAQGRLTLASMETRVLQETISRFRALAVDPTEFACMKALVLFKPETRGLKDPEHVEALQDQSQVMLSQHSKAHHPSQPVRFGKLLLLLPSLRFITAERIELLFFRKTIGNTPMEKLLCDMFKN
Jurkat NFkB inh: inhibitors of induced NF-kB luciferase reporter, primary screen, TCR NF-kB activation inhibitor project, cell-based, luminescence, uHTS; Jurkat, PMA/ionomycin-induced NF-kB luciferase reporter; inhibition, % at 4 µM; 330,000 compounds, 0.53% hits; in the data active = inhibition above about 50%
NR2E3 ag-2: inhibitors of NR2E3-RetCOR corepressor binding, primary screen, NR2E3 agonist project, biochemical, TR-FRET, GST-NR2E3, biotin-RetCOR; inhibition of corepressor binding, % at 4.78 µM; Photoreceptor-specific nuclear receptor (Homo sapiens), Q9Y5X4; 320,000 compounds, 0.12% hits; 1536-well; AID 2300, 2010;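 active = percent inhibition above the cutoff of mean plus 3 SD of all tested compounds, set per screening campaign, cut at about 20% in these data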;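 note: 0% = DMSO wells and 100% = biotin wells as full block of FRET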
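Format: 1536-well format; test system: GST-NR2E3 and biotin-RetCOR proteins; read-out basis: percent inhibition of TR-FRET ratio; timing: 5 h incubation at 4 °C; detection: time-resolved FRET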
697 NFkB inh: inhibitors of PMA/ionomycin-induced NF-kB reporter, 697 cells, primary screen, B-cell NF-kB inhibitor project, cell-based, luminescence, uHTS; 697 B-cell NF-kB luciferase reporter, 16 h; inhibition, % at 4 µM; 330,000 compounds, 0.33% hits; AID 435022, 2010; in the data active = inhibition above about 35%
Gli-Sufu block: Gli-Sufu pathway antagonists, primary screen, luciferase luminescence, Sufu-KO-LIGHT cells, uHTS; 340,000 compounds, 0.74% hits; Sufu-KO-LIGHT fibroblasts, Gli luciferase reporter luminescence; AID 588413, 2011; inhibition, % at 5 µM;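 active = inhibition above about 55%, limit read from the data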;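 note: 0% = DMSO-treated cells and 100% = wells with medium but no cells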
Jurkat NFkB conf: PMA/ionomycin-induced NF-kB reporter inhibitors, Jurkat retest, confirmation, T-cell NF-kB inhibitor project, cell-based, luminescence, single concentration; 2,700 compounds, 27% hits; Jurkat NF-kB luciferase, 16 h; inhibition, % at 4 µM; AID 435020, 2010; shares compounds with Jurkat NFkB inh;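 active = inhibition reaching about 45% at 4 µM in either replicate, limit read from the data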;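 note: plate controls were PMA/ionomycin stimulated DMSO wells for no effect and unstimulated DMSO wells for full effect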
Active calls of the source: *. Compounds with a hit are over-represented: about 1.8% of the library has one in this group of screens.

Screening Cn1c(C(=O)Nc2ccc3c(c2)OCCO3)cc2sccc21 returned GalR3 antagonist -7.8, NR2E3 ag-1 -98.2, Jurkat NFkB inh -190.5, NR2E3 ag-2 -2.0, 697 NFkB inh -194.8, Gli-Sufu block -91.3 and Jurkat NFkB conf -103.8.
Screening CCc1ccccc1NC(=O)Cn1nnc(C(=O)NCc2cccs2)c1N returned GalR3 antagonist -8.5, NR2E3 ag-1 -62.5, Jurkat NFkB inh 51.1*, NR2E3 ag-2 0.0, 697 NFkB inh -13.3, Gli-Sufu block -10.4 and Jurkat NFkB conf 24.1.
Screening COC(=O)[C@]12C[C@H](CC(=O)N3CCC(c4ccccc4)CC3)C(=O)N(Cc3ccc4c(c3)OCO4)C1=C[C@H](C(C)(C)C)O[C@@H]2C returned GalR3 antagonist -7.6.
Screening COc1ccccc1NS(=O)(=O)c1cc(NC(=O)c2sccc2C)ccc1N1CCOCC1 returned GalR3 antagonist -7.8, NR2E3 ag-1 -0.4, Jurkat NFkB inh 12.4, NR2E3 ag-2 2.1, 697 NFkB inh 8.6 and Gli-Sufu block 15.0.
`CCOc1ccc(S(=O)(=O)NCc2ccccn2)cc1NC(=O)c1ccccc1` gave GalR3 antagonist -2.6, NR2E3 ag-1 -24.2, Jurkat NFkB inh 53.4*, NR2E3 ag-2 -0.1, 697 NFkB inh -26.0, Gli-Sufu block 8.7 and Jurkat NFkB conf 46.4*.
For Cc1cc(C(=O)CN2C(=O)C3CC=CCC3C2=O)c(C)n1-c1ccccc1 (configuration not stated) the results were GalR3 antagonist -5.4, NR2E3 ag-1 -89.0, Jurkat NFkB inh -173.7, NR2E3 ag-2 -0.1, 697 NFkB inh -199.4, Gli-Sufu block -91.0 and Jurkat NFkB conf -60.6.
For COc1ccc(-c2cc(C(=O)NCC(C)C)no2)cc1 the results were GalR3 antagonist -4.6, NR2E3 ag-1 -109.5, Jurkat NFkB inh -157.2, NR2E3 ag-2 0.4, 697 NFkB inh -137.9, Gli-Sufu block -91.7 and Jurkat NFkB conf -90.2.
Screening COc1cccc(N2CCN(C(=O)c3ccc(CS(=O)c4ccc(C)cc4)o3)CC2)c1 (configuration not stated) returned GalR3 antagonist 3.4, NR2E3 ag-1 14.6, Jurkat NFkB inh 53.5*, NR2E3 ag-2 1.6, 697 NFkB inh 20.4, Gli-Sufu block 29.7 and Jurkat NFkB conf 8.2.
COc1ccc(N2CCN(C(=O)NC(=O)c3ccc(Cl)cc3)CC2)cc1 was read as GalR3 antagonist -1.6, NR2E3 ag-1 13.5, Jurkat NFkB inh -10.5, NR2E3 ag-2 -1.6, 697 NFkB inh 15.5 and Gli-Sufu block -4.2.
Screening CCOc1ccccc1C1CC(=O)Nc2cc(C)c(C)cc21 (configuration not stated) returned GalR3 antagonist -12.8, NR2E3 ag-1 -40.8, Jurkat NFkB inh 52.1*, NR2E3 ag-2 -2.1, 697 NFkB inh -53.1, Gli-Sufu block -0.8 and Jurkat NFkB conf 38.5.
For COc1cccc(-c2noc(-c3ccc4c(c3)OCO4)n2)c1 the results were GalR3 antagonist 1.7, NR2E3 ag-1 -158.8, Jurkat NFkB inh -184.9, NR2E3 ag-2 -1.1, 697 NFkB inh -197.5, Gli-Sufu block -88.0 and Jurkat NFkB conf -102.3.
`CCOc1ccc(S(=O)(=O)Nc2nc3ccccc3nc2-n2ccc(=NC(=O)c3ccccc3C)cc2)cc1` gave GalR3 antagonist 3.7, NR2E3 ag-1 -1.5, Jurkat NFkB inh 18.7, NR2E3 ag-2 -0.6, 697 NFkB inh -100.4 and Gli-Sufu block -3.4.
For COC(=O)c1sc(N2CCN(c3ccc(Cl)cc3)CC2)nc1N the results were GalR3 antagonist -9.3, NR2E3 ag-1 -2.5, Jurkat NFkB inh 60.6*, NR2E3 ag-2 1.5, 697 NFkB inh -21.0, Gli-Sufu block 7.5 and Jurkat NFkB conf 6.9.
`NCCCNc1nc(N)c([N+](=O)[O-])c(NC2CCCCC2)n1` gave GalR3 antagonist -14.9, NR2E3 ag-1 33.9, Jurkat NFkB inh 90.8*, NR2E3 ag-2 0.0, 697 NFkB inh -65.8, Gli-Sufu block 15.8 and Jurkat NFkB conf 19.7.
CCN(CC)c1ccc(/C=N/NC(=O)c2cccc(S(=O)(=O)Nc3ccccc3OC)c2)c(O)c1 was read as GalR3 antagonist 0.7, NR2E3 ag-1 -8.5, Jurkat NFkB inh 59.5*, NR2E3 ag-2 3.9, 697 NFkB inh -34.4, Gli-Sufu block 83.6* and Jurkat NFkB conf 55.2*.
Screening c1ccc(Nc2nc(-c3ccccc3)ns2)cc1 returned GalR3 antagonist -8.9, NR2E3 ag-1 -126.3, Jurkat NFkB inh -189.7, NR2E3 ag-2 -0.1, 697 NFkB inh -228.4, Gli-Sufu block -85.1 and Jurkat NFkB conf -153.6.
`COc1ccc(-c2nn(-c3ccccc3)cc2/C=C/C(=O)O)cc1[N+](=O)[O-]` gave GalR3 antagonist -1.9, NR2E3 ag-1 -18.1, Jurkat NFkB inh -5.3, NR2E3 ag-2 -1.3, 697 NFkB inh -3.7 and Gli-Sufu block 0.9.
For COc1ccccc1-c1ccc([C@@H]2C[C@H]3[C@H](CON3C)CN2CC2CCCCC2)cc1 the results were GalR3 antagonist -3.6.
O=C(NC1CCCCC1)c1ccc(-c2ccccc2F)o1 was read as GalR3 antagonist -1.4, NR2E3 ag-1 -170.5, Jurkat NFkB inh -163.2, 697 NFkB inh -163.2, Gli-Sufu block -67.8 and Jurkat NFkB conf -122.0.
CCCCCCCCN1C(=O)[C@@H](CC(=O)N2CCOCC2)C[C@@]2(C(=O)OC)C1=C[C@H](C(C)(C)C)O[C@@H]2C was read as GalR3 antagonist -7.7.
CCOc1cc(OCC)cc(C(=O)N2CCC[C@@H]2C(=O)N2CCC[C@H]2C(=O)NCc2ccccc2)c1 was read as GalR3 antagonist -3.5.
Screening Cc1cccc(NC(=O)/C=C/c2cccs2)n1 returned GalR3 antagonist -3.9, NR2E3 ag-1 -116.3, Jurkat NFkB inh -167.0, NR2E3 ag-2 2.1, 697 NFkB inh -159.1, Gli-Sufu block -103.5 and Jurkat NFkB conf -66.6.
Screening COc1ccccc1N1CCN(C(=O)c2ccc3[nH]c(C)c(C)c3c2)CC1 returned GalR3 antagonist -0.2, NR2E3 ag-1 -23.4, Jurkat NFkB inh 54.4*, NR2E3 ag-2 4.3, 697 NFkB inh 7.6, Gli-Sufu block 7.3 and Jurkat NFkB conf 17.1.
